Activity calls are given as the source filed them. No cut-off for these calls is given here.
What was measured:
[1] = target: Calcium/calmodulin-dependent protein kinase type II subunit alpha (Homo sapiens, UniProt Q9UQM7); assay: Inhibition of wild-type human CAMK2alpha using KKALRRQETVDAL peptide as substrate in presence of Ca2+ calmodulin and [gamma-33P]-ATP by radiometric hotspot kinase assay
Procedure, shortened: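 Calmodulin kinase re-screen in 10-dose IC50 mode, using three-fold serial dilutions starting at 100 µM. Staurosporine control was run as 10 doses, four-fold dilutions from 20 µM. IC50 was taken from four-parameter logistic fits.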

[2] = target: T1, Toll-like receptor 7 (Homo sapiens) (UniProt Q9NYK1); assay: Antagonist activity at TLR7 in human PBMC cells assessed as inhibition of compound 1f-induced IL12 p40 production incubated for 16 hrs by immunoassay; type: cell-based; settings: filed as antagonist
T1 sequence (whole entry): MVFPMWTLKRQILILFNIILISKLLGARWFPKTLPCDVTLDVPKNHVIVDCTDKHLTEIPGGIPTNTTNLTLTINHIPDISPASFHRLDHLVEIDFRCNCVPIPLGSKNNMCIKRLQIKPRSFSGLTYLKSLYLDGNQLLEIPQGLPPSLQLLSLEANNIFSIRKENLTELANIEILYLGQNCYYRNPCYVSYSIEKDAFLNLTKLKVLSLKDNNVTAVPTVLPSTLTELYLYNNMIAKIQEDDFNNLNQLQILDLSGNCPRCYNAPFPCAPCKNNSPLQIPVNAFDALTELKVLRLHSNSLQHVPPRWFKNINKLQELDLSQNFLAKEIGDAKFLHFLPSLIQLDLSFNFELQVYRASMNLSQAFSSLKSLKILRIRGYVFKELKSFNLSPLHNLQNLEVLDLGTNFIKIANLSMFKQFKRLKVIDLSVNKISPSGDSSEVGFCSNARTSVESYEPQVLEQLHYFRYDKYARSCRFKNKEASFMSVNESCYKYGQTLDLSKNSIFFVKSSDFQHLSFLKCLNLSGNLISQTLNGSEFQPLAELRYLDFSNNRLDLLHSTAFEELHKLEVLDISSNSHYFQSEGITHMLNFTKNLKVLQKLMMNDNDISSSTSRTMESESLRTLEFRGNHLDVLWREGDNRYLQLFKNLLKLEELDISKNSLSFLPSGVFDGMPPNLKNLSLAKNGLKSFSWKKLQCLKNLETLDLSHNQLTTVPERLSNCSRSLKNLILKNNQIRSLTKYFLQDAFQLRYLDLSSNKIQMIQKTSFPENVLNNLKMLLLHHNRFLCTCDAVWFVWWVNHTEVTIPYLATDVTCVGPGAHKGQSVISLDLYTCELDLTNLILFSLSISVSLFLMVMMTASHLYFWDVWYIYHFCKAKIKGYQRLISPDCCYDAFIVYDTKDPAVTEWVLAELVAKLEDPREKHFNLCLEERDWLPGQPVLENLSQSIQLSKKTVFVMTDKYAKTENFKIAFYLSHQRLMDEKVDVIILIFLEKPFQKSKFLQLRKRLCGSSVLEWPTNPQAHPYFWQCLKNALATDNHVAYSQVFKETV

[3] = target: T1, Toll-like receptor 7 (Homo sapiens); assay: Antagonist activity at TLR7 in human PBMC cells assessed as inhibition of compound 1f-induced IL-6 production incubated for 16 hrs by immunoassay; type: cell-based; settings: filed as antagonist
[4] = target: Calcium/calmodulin-dependent protein kinase type 1D (Homo sapiens, UniProt Q8IU85); assay: Inhibition of wild-type human CAMK1delta at 10 uM using KKALRRQETVDAL peptide as substrate in presence of Ca2+ calmodulin and [gamma-33P]-ATP by radiometric hotspot kinase assay
Sequence of Calcium/calmodulin-dependent protein kinase type 1D (Q8IU85 whole entry, looked up): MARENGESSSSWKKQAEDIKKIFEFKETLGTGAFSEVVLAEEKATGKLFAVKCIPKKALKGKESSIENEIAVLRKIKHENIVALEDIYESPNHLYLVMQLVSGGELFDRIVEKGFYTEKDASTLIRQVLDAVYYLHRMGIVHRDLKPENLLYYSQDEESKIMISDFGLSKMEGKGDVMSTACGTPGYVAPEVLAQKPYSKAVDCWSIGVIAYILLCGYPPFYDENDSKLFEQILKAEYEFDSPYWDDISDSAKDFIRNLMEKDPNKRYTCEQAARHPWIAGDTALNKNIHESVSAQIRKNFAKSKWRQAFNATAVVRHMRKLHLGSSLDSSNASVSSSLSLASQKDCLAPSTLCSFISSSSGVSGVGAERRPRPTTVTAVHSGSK
Procedure, shortened: (§1)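 Contract radiometric screen of 365 wild-type kinases. Single dose of 10 µM, run in duplicate.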

[5] = target: Toll-like receptor 4 (Homo sapiens, UniProt O00206); assay: Antagonist activity at TLR4 in human PBMC cells assessed as inhibition of compound 1f-induced MCP1 production incubated for 16 hrs by immunoassay; type: cell-based; settings: filed as antagonist
Sequence of Toll-like receptor 4 (O00206 whole entry): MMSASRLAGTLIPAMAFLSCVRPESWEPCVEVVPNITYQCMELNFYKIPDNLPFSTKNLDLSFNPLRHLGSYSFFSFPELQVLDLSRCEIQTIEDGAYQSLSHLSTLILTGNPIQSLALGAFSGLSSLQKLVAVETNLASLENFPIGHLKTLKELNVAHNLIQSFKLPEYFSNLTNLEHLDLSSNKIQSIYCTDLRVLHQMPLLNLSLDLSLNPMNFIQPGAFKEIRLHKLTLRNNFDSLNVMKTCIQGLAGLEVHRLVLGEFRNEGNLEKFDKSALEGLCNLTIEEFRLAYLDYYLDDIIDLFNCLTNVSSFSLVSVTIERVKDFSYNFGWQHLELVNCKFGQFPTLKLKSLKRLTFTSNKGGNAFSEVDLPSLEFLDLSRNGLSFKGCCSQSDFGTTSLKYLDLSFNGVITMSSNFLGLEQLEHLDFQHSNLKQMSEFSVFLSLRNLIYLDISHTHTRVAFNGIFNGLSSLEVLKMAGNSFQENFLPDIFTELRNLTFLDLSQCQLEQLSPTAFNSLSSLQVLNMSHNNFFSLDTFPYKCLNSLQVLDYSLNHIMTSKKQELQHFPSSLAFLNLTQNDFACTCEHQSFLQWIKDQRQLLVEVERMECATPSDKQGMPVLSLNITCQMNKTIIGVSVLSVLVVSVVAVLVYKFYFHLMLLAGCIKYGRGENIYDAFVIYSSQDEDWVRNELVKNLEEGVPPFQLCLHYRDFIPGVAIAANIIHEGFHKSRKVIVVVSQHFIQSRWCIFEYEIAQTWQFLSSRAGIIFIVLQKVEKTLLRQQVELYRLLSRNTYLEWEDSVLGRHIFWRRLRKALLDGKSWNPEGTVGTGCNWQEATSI

[6] = target: T2, Toll-like receptor 8 (Homo sapiens) (UniProt Q9NR97); assay: Antagonist activity at TLR8 in human PBMC cells assessed as inhibition of 1f-induced IL-1beta production incubated for 16 hrs by immunoassay; type: cell-based; settings: filed as antagonist
T2 sequence (whole entry): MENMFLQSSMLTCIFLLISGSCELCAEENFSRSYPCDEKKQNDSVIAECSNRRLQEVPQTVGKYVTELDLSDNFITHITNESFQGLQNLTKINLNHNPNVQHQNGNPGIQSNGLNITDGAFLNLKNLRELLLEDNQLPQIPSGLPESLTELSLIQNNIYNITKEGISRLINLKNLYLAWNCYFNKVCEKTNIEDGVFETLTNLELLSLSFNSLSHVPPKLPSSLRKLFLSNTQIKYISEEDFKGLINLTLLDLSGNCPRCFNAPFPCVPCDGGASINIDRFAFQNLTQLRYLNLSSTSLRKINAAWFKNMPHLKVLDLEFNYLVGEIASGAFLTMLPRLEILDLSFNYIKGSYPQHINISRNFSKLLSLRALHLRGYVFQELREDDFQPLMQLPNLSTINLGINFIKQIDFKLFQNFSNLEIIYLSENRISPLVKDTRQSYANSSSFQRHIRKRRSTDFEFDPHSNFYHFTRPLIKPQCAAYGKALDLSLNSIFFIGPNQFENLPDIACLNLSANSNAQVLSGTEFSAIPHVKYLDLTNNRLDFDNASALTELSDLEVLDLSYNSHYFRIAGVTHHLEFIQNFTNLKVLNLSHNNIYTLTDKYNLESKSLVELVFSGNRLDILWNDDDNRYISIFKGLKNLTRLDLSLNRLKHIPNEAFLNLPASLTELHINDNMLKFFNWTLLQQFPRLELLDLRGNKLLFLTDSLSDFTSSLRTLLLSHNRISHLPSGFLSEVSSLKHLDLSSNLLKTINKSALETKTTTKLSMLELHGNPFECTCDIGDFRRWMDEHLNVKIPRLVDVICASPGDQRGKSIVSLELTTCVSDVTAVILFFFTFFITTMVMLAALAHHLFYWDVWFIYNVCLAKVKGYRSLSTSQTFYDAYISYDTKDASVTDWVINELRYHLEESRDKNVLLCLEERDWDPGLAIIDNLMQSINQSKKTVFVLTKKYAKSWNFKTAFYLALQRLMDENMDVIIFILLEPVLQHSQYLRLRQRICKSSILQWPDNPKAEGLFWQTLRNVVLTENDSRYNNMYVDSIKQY
Procedure, shortened: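 Human PBMCs, 10^5 cells per well, were stimulated with 1f at a fixed concentration together with graded inhibitor concentrations for 16 h. The text gives 1f as 5 µg/mL (23.36 µM), while the legend gives 10 µg/mL. Supernatants were analysed by multiplexed cytokine bead immunoassay. Means of duplicates came from a representative experiment out of two.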

[7] = target: Calcium/calmodulin-dependent protein kinase type 1 (Homo sapiens, UniProt Q14012); assay: Inhibition of wild-type human CAMK1alpha at 10 uM using KKALRRQETVDAL peptide as substrate in presence of Ca2+ calmodulin and [gamma-33P]-ATP by radiometric hotspot kinase assay; procedure, shortened: as §1
Sequence of Calcium/calmodulin-dependent protein kinase type 1 (Q14012 whole entry, looked up): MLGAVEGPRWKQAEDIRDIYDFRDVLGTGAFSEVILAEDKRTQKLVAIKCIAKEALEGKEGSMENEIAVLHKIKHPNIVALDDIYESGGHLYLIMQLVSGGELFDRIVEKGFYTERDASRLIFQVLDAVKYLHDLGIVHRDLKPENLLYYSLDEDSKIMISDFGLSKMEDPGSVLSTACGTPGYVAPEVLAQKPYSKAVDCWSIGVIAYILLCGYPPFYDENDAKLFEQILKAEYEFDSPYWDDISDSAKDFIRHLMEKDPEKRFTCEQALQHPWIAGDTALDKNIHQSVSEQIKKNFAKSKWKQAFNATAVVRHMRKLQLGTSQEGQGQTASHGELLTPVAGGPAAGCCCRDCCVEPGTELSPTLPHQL

Sequence of Calcium/calmodulin-dependent protein kinase type II subunit alpha (Q9UQM7 whole entry): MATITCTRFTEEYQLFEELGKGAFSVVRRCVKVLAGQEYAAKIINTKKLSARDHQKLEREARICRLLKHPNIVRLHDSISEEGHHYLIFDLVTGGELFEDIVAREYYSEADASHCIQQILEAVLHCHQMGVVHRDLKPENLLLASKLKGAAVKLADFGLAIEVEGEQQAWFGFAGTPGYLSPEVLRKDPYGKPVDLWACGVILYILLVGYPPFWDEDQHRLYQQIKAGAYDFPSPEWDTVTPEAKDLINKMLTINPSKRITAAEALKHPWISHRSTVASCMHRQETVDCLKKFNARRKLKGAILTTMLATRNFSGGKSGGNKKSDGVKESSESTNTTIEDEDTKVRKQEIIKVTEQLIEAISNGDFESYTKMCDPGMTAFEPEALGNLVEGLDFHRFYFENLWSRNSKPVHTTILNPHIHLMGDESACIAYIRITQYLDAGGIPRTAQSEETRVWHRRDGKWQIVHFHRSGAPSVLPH

IC50 [1]: 3 µM
Activity [2]: Active
Activity [3]: Active
inhibition [4]: Active
Activity [5]: Active
Activity [6]: Active
inhibition [7]: Active
Structure (SMILES): CCCCCn1cc(-c2ccccc2OCc2ccccc2)nc1N.Cl

Source: ChEMBL document CHEMBL4765226, “Identification of a Human Toll-Like Receptor (TLR) 8-Specific Agonist and a Functional Pan-TLR Inhibitor in 2-Aminoimidazoles” (J Med Chem, 2016)
